Results reported in BindingDB's records for doi:10.1021/jm00077a002 (Merck Research Laboratories, 1994).
pIC50: −log10 of the molar value.

What was measured:
Oxytocin receptor [1] = biological target: T1, Oxytocin receptor (Rattus norvegicus, UniProt P70536); experiment: Inhibition of radioligand [3H]oxytocin binding at the oxytocin (OT) receptor in rat uterine tissue
T1 sequence (P70536 whole entry): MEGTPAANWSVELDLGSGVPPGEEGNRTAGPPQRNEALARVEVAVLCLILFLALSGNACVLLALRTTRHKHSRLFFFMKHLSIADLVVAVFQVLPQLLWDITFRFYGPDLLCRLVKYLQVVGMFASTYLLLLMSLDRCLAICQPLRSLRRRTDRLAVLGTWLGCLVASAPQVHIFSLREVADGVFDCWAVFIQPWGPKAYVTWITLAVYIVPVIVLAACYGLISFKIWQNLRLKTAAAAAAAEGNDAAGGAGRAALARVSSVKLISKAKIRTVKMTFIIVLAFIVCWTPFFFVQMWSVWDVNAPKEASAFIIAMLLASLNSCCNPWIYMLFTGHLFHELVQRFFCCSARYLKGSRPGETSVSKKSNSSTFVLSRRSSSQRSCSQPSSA
How it was run: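 Uteri taken from rats given diethylstilbestrol dipropionate (0.3 mg/kg ip, 18–24 h before), crude membranes. 1 nM [3H]OT (30–60 Ci/mmol), equilibrium 60 min at 22 °C in 50 mM Tris-HCl, 5 mM MgCl2, 0.1% BSA, pH 7.4. Nonspecific binding with 1 mM unlabeled OT. Filtered on glass fiber. Initial single-concentration screen, then IC50 from seven concentrations by linear regression.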

[2] = biological target: T2, Vasopressin V1a/V1b receptor (Rattus norvegicus, UniProt P30560+P48974); experiment: ChEBML_211079
Source text: (§1) Inhibition of radioligand [3H]AVP binding to the vasopressin V1 receptor in rat liver tissue

[3] = biological target: T2, Vasopressin V1a/V1b receptor; experiment: as §1
How it was run: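 Crude membranes from male rat liver (V1 sites) competed with 1 nM [3H]AVP (80–90 Ci/mmol). Equilibrium 30 min, 30 °C, buffer 100 mM Tris-HCl, 5 mM MgCl2, 0.1% BSA, 50 μM PMSF, 50 μg/mL bacitracin, pH 8.0. 10 μM unlabeled AVP for nonspecific binding. Filtration through glass-fiber filters. IC50 from linear regression over seven concentrations.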

Oxytocin receptor [4] = biological target: T1, Oxytocin receptor; experiment: ChEBML_145031
Source text: Tested against rat uterine OT receptor

Vasopressin V2 receptor = Vasopressin V2 receptor (Rattus norvegicus, UniProt Q00788); experiment: Inhibition of radioligand [3H]-AVP binding to the vasopressin V2 receptor in rat kidney tissue
How it was run: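 [3H]AVP (80–90 Ci/mmol) at 2 nM competed on crude membranes from male rat kidney medulla (V2 sites). Equilibrium 30 min at 30 °C in 100 mM Tris-HCl, 5 mM MgCl2, 0.1% BSA, 50 μM PMSF, 50 μg/mL bacitracin, pH 8.0. Nonspecific binding with 10 μM unlabeled AVP. Glass-fiber filtration. IC50 by linear regression of % inhibition vs log concentration, seven concentrations.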

T2 sequence (P30560 whole entry): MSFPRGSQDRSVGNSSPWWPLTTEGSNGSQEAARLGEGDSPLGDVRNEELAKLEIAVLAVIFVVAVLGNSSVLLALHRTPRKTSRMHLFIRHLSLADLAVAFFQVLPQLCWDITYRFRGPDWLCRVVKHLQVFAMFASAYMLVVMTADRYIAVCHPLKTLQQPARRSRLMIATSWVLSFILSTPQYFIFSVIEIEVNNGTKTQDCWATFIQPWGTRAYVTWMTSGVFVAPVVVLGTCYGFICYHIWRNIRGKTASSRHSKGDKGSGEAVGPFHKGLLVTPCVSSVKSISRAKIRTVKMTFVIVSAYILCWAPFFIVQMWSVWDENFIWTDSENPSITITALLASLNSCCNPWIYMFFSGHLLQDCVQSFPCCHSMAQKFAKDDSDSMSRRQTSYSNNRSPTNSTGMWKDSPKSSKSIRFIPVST
T2 sequence (P48974 whole entry): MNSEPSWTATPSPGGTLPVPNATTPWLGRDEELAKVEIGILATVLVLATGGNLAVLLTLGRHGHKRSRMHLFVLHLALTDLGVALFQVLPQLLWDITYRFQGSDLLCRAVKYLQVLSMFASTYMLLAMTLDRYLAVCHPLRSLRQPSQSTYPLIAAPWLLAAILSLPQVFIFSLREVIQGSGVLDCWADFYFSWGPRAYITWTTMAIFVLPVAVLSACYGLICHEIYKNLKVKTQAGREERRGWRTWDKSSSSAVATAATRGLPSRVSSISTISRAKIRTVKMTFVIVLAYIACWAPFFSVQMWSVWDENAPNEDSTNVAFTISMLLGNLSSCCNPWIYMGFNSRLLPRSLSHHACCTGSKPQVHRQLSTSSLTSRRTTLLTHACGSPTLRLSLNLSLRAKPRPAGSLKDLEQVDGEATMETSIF
Chain of Vasopressin V2 receptor (Q00788 whole entry): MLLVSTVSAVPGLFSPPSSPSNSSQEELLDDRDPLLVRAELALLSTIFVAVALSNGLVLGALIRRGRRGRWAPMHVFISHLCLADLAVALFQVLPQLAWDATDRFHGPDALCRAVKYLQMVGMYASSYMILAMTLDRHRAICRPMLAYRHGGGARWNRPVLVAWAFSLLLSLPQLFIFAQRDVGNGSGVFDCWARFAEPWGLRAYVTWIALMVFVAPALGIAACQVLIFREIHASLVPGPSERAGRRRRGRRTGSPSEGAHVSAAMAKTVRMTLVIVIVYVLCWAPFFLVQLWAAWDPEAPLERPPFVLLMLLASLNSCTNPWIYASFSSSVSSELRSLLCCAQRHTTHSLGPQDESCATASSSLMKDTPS

- pIC50 (Oxytocin receptor [1]): 7.89
- pIC50 [2]: 6.38
- pIC50 [3]: 6.38
- pIC50 (Oxytocin receptor [4]): 7.89
- pIC50 (Vasopressin V2 receptor): 5.82
Structure (SMILES): CC1(C)[C@@H]2CC[C@@]1(CS(=O)(=O)N1CCC3(CCc4ccccc43)CC1)[C@@H](n1c(O)c(Cc3cnc[nH]3)[nH]c1=O)C2 [3-[7,7-dimethyl-1-spiro[2,3-dihydro-1H-indene-1,4'-(hexahydropyridine)]-1-ylsulfonylmethyl-(1S,2S,4R)-bicyclo[2.2.1]hept-2-yl]-5-(1H-4-imidazolylmethyl)tetrahydro-1H-2,4-imidazoledione]
